Reference: paper PMC3832139 (Cancer chemotherapy and pharmacology, 2013)
pIC50: −log10 of the molar value. Like-named read-outs stand apart in the source and are kept apart here.

Tests used:
MM.1S cells [1] = experiment: MTT cytotoxicity assay; details: read-out: IC50 (cytotoxicity, MTT)
MM.1R cells [2] = experiment: MTT cytotoxicity assay; type: cell-based, human
[3] = Prodrug cleavage and preclinical pharmacokinetics; type: in vitro ADME
p110γ = details: cited from earlier work
MM.1S and MM.1R cells = experiment: Western blot of signaling pathways; type: cell-based, human; details: for phospho-p70 S6 kinase: MM.1R cells, data not shown; for phosphorylation of AKT, MDM2, and ERK: MM.1S and MM.1R cells, 10 μM
[4] = test system: phospho-AKT in CD138+ MM cells; experiment: Phospho-AKT flow cytometry of patient bone marrow CD138+ MM cells; type: in vivo, human; details: patient 002 CD138+ cells before dosing, 10 μM ex vivo, 30 minutes
p110δ = details: cited from earlier work
p110β = details: cited from earlier work
RPMI 8226 cells = experiment: MTT cytotoxicity assay; type: cell-based; details: Homo sapiens, RPMI-8226, 48 h, read-out: IC50 (cytotoxicity, MTT)
[5] = Pharmacokinetics in MM patients, Phase I study of SF1126; details: MM patients given SF1126 infusion, dose levels 90–570 mg/m^2
[6] = human, in vivo
[7] = test system: HIF-1α in RPMI 8226 cells; experiment: Hypoxic HIF-1α stabilization, Western blot; type: cell-based, human; details: RPMI 8226, 1% oxygen, 4 hours, 20 and 40 μM
MM.1R cells [8] = experiment: Cleaved caspase-3 immunocytochemistry; type: cell-based, human
MM.1R xenografts [9] = experiment: Immunohistochemistry of MM.1R tumors; type: in vivo, mouse; details: 50 mg/kg s.c. 3 times weekly
Procedure, shortened: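 Mice bearing s.c. MM.1R flank xenografts (randomized at 100–125 mm³) got test compound 50 mg/kg s.c. or acidified sterile water vehicle, 3 times weekly for 3 weeks. Frozen 4 μm tumor sections were stained with rat anti-mouse CD31; paraffin 5 μm sections were stained overnight with anti-PCNA (PC10). HRP streptavidin-biotin, hematoxylin counterstain, mouse IgG negative control. PCNA labeling index: % positive nuclei over 500 cells, ten 40x fields; SD, n=8.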

HIF-1α in MM.1R cells = experiment: Hypoxic HIF-1α stabilization, Western blot; type: cell-based, human; details: 1% oxygen, 4 hours
MM.1R xenografts [10] = type: in vivo, mouse
MM.1S cells [11] = experiment: Cleaved caspase-3 immunocytochemistry; type: cell-based, human; details: for cells positive for cleaved caspase-3: one hour, non-treated 5.9%
[12] = relapsed or refractory MM patients, Phase I
[13] = cited from earlier work

## O=c1cc(N2CCOCC2)oc2c(-c3ccccc3)cccc12 [LY294002]
MM.1S cells [1]; Homo sapiens, MM1.S, 48 h
  pIC50: 5.14
MM.1R cells [2]; Homo sapiens, 48 h, read-out: IC50 (cytotoxicity, MTT)
  pIC50: 5.04
[3]
  plasma half-life: does not have a measurable plasma half-life
p110γ
  pIC50: […]
Solubility
  solubility: only soluble in 100% DMSO
MM.1S and MM.1R cells
  phospho-p70 S6 kinase: decreased
  phosphorylation of AKT, MDM2, and ERK: significantly decreased
[4]
  endogenous downstream AKT phosphorylation, ex vivo treatment: did not suppress
p110δ
  pIC50: […]
p110β
  pIC50: […]
RPMI 8226 cells
  pIC50: […]
[5]
  t1/2 of active SF1126 hydrolysis product: 1.1 to 1.5 h

## N=C(N)NCCC[C@H](NC(=O)CCC(=O)OC[N+]1(c2cc(=O)c3cccc(-c4ccccc4)c3o2)CCOCC1)C(=O)NCC(=O)N[C@@H](CC(=O)O)C(=O)N[C@@H](CO)C(=O)[O-] [SF1126]
[6]
  clearance of SF1126: rapidly cleared post-infusion
MM.1S cells [1]; MM.1S, 48 hours, sigmoidal dose-response fit
  pIC50: 5.05
MM.1R cells [2]; read-out: IC50 (cytotoxicity, MTT), 48 hours, sigmoidal dose-response fit
  pIC50: 4.93
[7]
  HIF-1α expression under hypoxic conditions: abrogated
MM.1R cells [8]; 5 μM
  increase in caspase 3 cleavage: 3 fold
MM.1R cells [8]; 50 μM
  increase in caspase 3 cleavage: 2.7 fold
MM.1R xenografts [9]; controls 25%, n=8, p<0.02
  PCNA-positive proliferating cells (labeling index): 7%
MM.1R xenografts [9]; n=8, p<0.007
  CD31 microvessel density: striking decrease
MM.1S and MM.1R cells
  expression of survivin: not affected
  phospho-p70 S6 kinase: decreased
  phosphorylation of AKT, MDM2, and ERK: significantly decreased
HIF-1α in MM.1R cells
  HIF-1α accumulation under hypoxic conditions: blocked
MM.1R xenografts [10]; 50 mg/kg s.c. 3 times weekly for 3 weeks, by 34 days
  mean tumor volume relative to controls (fold less): approximately eightfold
MM.1R xenografts [10]; mouse, in vivo
  untoward effects in mice: No untoward effects
MM.1S cells [11]; 5 μM
  increase in cleaved caspase-3 over non-treated cells: 1.4 fold
  cells positive for cleaved caspase-3: 8.3%
MM.1S cells [11]; 50 μM
  increase in cleaved caspase-3 over non-treated cells: 1.9 fold
  cells positive for cleaved caspase-3: 11.4%
[12]
  effect on disease progression: did not appear to modify disease progression

## RADS [SF1326]
[13]
  rate of cleavage to SF1101: same rate as SF1126
